Fewer inactive variants are shown than the library holds.
B1: tRNA (parent)
chain: CUCUCGGUAGCCAAGUUGGUUUAAGGCGCAAGACUUUAAUUUAUCACUACGAAAUCUUGAGAUCGGGCGUUCGACUCGCCCCCGGGAGAUUUUUUCCUCGAGCAA

Variants of: B1
Test: nonsense suppression (GFP-seq) (ratio to wild type); higher = more function; SUP4oc tRNA, yeast GFP reporter sort-seq
Summary of the method: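 Each variant's nonsense suppression (GFPSEQ) is a cell-share-weighted bin median GFP/RFP relative to the unmutated parent tRNA. Yeast with genome-integrated tRNA variants from a ~3% random-mutation library, a galactose-driven GFP ochre reporter and RFP were grown in raffinose/galactose medium with 80 mg/L adenine, then sorted into GFP/RFP bins for Illumina sequencing. Variants needed ≥100 reads and ≥30 cells.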

Variant | nonsense suppression
CUCUCGGUAGCCCAGUUGGUUUAAGGCGCAAGACUUUAAUUUAUCACUACGAAAUCUUGAGAUCGGGCGUUCGACUCGCCCCCGGGCGAUUUUUUCCUCGAGCAA [A13C A87C] | 0.0539
CUCUCGGUAGCCAAGUUGGUUUAAGGCACAAGACUUUAAUUUAUCACUACGAAAUCUUGAGAUCGAGCGUUCGACUCGCCCCCGGGAGAUUUUUUCCUCGAGCAA [G28A G66A] | 0.152
CUCUCGGAAGCCAAGGUGGUUUAAGGCGCAAGACUUUAAUUUAUCACUACGAAAUCUUGAGAUCGGGCGUUCGACUCGCCCCCGGGAGAUUUUUUCCUCGAGCAA [U8A U16G] | 0.0647
CUCUCGGUAGCCAAGUUGGUCUAAGGCGCAAGACUUUAAUUUAUCACUACGAAAUCUUGAGAUCGGGCGUUCGACUCCCCCCCGGGAGAUUUUUUCCUCGAGCAA [U21C G78C] | 0.211
CUCUCGGUAGCCAAGUUGGUUUUAGGCGCAAGAUGUUAAUUUAUCACUACGAAAUCUUGAGAUCGGGCGUUCGACUCGCCCCCGGGAGAUUUUUUCCUCGAGCAA [A23U C34U U35G] | ≤ 0.026
CUCUCGGAAGCCAAGUUGGUUUAAGGCGCGAGACUUUAAUUUAUCACUACGAAAUCUUGAGAUCGGGCGUUCGACUCGCCCCCGGGAGAUUUUUUCCUCGAGCAA [U8A A30G] | 0.0404
CUCUCGGUUGCCAAGUUGGUUUAAGGCGCAAGACUUUAAUUUAUCACUACGAAAUCUUGAUAUCGGGCGUUCGACUCGCCCCCGGGAGAUUUUUUCCUCGAGCAA [A9U G61U] | 0.573
UUCACGGUAGCCAAGUUGGUUUAAGGCGCAAGACUUUAAUUUAUCACUACGAAAUCUUGAGAUCGGGCGUUCGACUCGCCCCCGGGAGAUUUUUUCCUCGAGCAA [C1U U4A] | 0.0473
CUCUCGGUAGCCAAGUUGGUUCAAGGCGCAAGACUUUAAUUUAUCACUACGAAAUCUUGAGAUCGGGCGCUCAACUCGCCCCCGGGAGAUUUUUUCCUCGAGCAA [U22C U70C G73A] | ≤ 0.026
CUCUCGGUAGCCAAGUUGGUUUAAGGCGCAAGACUUUAAUUUAUCACUACGAAAACUUGAGAUCGGGCGUACGACUCGCCCCCGGGAGAUUUUUUCCUCGAGCAA [U55A U71A] | ≤ 0.026
CUCUCGGUAGCCAAGUGGGUUUAAGGCGCAAGACUUUAAUUUAUCACUACGAAAUCUUGAGAUCGGGCGUUCGACUCGCCCCCGGGGGAUUUUUUCCUCGAGCAA [U17G A87G] | 0.752
CUUUCGGUAGCCAAGUUGGUUUAAGGCGCAAGACUUUAAUUUAUCACUACGAAAUCUCGAGAUCGGGCGUUCGACUCGCCCCCGGGAGAUUUUUUCCUCGAGCAA [C3U U58C] | 0.202
CUCUCGGUAGCCGAGUUGGUUUAAGGCGCAAGACCUUAAUUUAUCACUACGAAAUCUUGAGAUCGGGCGUCCGACUCGCCCCCGGGAGAUUUUUUCCUCGAGCAA [A13G U35C U71C] | ≤ 0.026
CUCUCGGUAGCCAAGUUGGUUUACGGCGCAAGACUUUAAUUUAUCACUACGAAAUCUUGAGAUCGGGCGUUCGACUCGCCCCCGGGGGAUUUUUUCCUCGAGCAA [A24C A87G] | 0.479
CUCUCGGUAGCCAAGUUGGUUUAAUGCGCAAGACUUUAAUUUAUCACUACGAAAUCUUGAAAUCGGGCGUUCGACUCGCCCGCGGGAUAUUUUUUCCUCGAGCAA [G25U G61A C82G G88U] | ≤ 0.026
CUCUCUGUAGCCAAGUUGGUUUAAGGCGCAAGACUUUAAUUUAUCACUACGAAAUCUUGAGAGCGGGCGUCCGACUCGCCCCCGUGAGCUUUUUUCCUCGAGCAA [G6U U63G U71C G85U A89C] | ≤ 0.026
CUCUCGGUAGCCAAGUUGGUUUAGGGCGCAAGACUUUAAUUUAUCACUACGAAUUCUUGAGAUCGGGCGUUCGACUCGCCCCCGGGAGAUUUUUUCCUCGAGCAA [A24G A54U] | 0.0262
CUCUCGGUAGCCAAGUUGGUUUAAGGCGCAAGACUUUAAUUUAUCACUACGAAAUCUUGAGAUCGGGCGUUCAACUCGCCCCCCGGAGAUUUUUUCCUCGAGCAA [G73A G84C] | 0.361
CUCUCGGUCGCCAAGUUGGUUUAAGGCGCAGGACUUUAAUUUAUCACUACGAAAUCUUGAGAUCGGGGGUUCGACUCGCCCCCGGAAGAUUUUUUCCUCGAGCAA [A9C A31G C68G G86A] | ≤ 0.026
CUCUCGGUAGCCAAGCUGGUUUAAGGCGCAAAACUUUAAUUUAUCACUACGAAAUCUUAAGAUCGGGCGUUCGACUCGCCCGCGGGAGAUUUUUUCCUCGAGCAA [U16C G32A G59A C82G] | ≤ 0.026
CUCUCGAUAGCCAAGUUGGUUUAAGGCGCAAGACUUUAAUUUAUCACUACGAAAACUUGAGAUCGGGCGUUCGACUCGCCCCCGGGAGAUUUUUUCCUCGAGCAA [G7A U55A] | ≤ 0.026
CUCUCGGUAGCCAAGUUGGUUUAAGGCGUAAGACUUUAAUUUAUCACUACGAAAUCUUGAGAUUGGGCGUUCGACUCGCCCCCGGGAGAUUUUUUCCUCGAGCAA [C29U C64U] | 0.035
CUCUCGGUAGCCAAGUUGGGUUAAGGCGCAACACUUUAAUUUAUCACUACGAAAUCUUGAGUUCGGGCGUUCGACUCGCCCCCGGGAGAUUUUUUCCUCGAGCAA [U20G G32C A62U] | ≤ 0.026
CUCUCGGUAGCCAAGUUAGUUUACGGCGCAAGACUUUAAUUUAUCACUACGAAAUCUUGAGAUCGGGCGUUCGACUCGCCCCCGGGAGAUUUUUUCCUCGAGCAA [G18A A24C] | 0.0483
CUCUCGGUAGCCAGGUUGGUUUAAGACGCAAGACUUUAAUUUAUCACUACGAAAUCUUGAGAUCGCGCGUUCGACUCGCCCCCGGGAGAUUUUUUCCUCGAGCAA [A14G G26A G66C] | ≤ 0.026
CUCUCGCUAGCCAAGUUGGUUUAAGGCGCAAGACGUUAAUUUAUCACUACGAAAUCUUGAGAUCGGGCGUUCGACUCGCCCCCGGGAGAUUUUUUCCUCGAGCAA [G7C U35G] | ≤ 0.026
CUCUCGGUAGCCAAGUUGGUUUAAGGUACAAGACUUUAAUUUAUCACUACGAAAUCUUGAGAUCGGGCGUUCGACUCGCCCCCGGGAGAUUUUUUCCUCGAGCAA [C27U G28A] | 0.0265
